Measured values: the M2OR odorant receptor database

The compounds below were run against T1, UniProt Q8VH16. Conditions: stereoisomer not certain.
T1 sequence (whole entry): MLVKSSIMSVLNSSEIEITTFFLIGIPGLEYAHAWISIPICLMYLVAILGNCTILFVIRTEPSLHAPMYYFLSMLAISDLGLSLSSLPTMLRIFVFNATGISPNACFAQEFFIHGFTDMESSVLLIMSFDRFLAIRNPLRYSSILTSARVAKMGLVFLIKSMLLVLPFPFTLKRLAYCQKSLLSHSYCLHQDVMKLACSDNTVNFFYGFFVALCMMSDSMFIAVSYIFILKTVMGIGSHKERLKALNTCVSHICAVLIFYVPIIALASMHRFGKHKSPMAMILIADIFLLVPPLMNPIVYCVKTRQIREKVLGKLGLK
Summary of the method: (§1)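 Each entry records the cell line, G-protein, co-transfected protein and tags used. Methods varied with the source, often transient luciferase assays in mammalian cell lines. A receptor–molecule pair is called responsive (active) if the original authors judged its signal statistically different from baseline and non-responsive (inactive) otherwise.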

Compound	odorant receptor agonist call
CCCCCCCCC(=O)O	inactive
CCCCCCCO	inactive
c1ccccc1	inactive
CCCCCOC(=O)CCCCC	inactive
CCCCCC1=C(C)CCC1=O	inactive
CC(C)=CCCC(C)=CCO	inactive
O=C(c1ccccc1)c1ccccc1	inactive
CC(=O)Oc1ccccc1	inactive
COc1cc(C(=O)O)ccc1O	inactive
CC12CCC(CC1=O)C2(C)C (stereo not drawn)	inactive
CCCCCCCCCC(=O)[O-].[H+]	inactive
CCCCCCC(C)=O	inactive
C=CCOC(=O)CCCCCC	inactive
CCCCC(=O)CC	inactive
CCCC(=O)C(C)=O	inactive
CCCCCCCCCCO	inactive
O=C1CCOc2ccccc21	inactive
CC(C)=CCCC(C)CCO (stereo not drawn)	inactive

Compound	odorant receptor agonist call
CCCCC(=O)O	inactive
CCCCCCCCS	inactive
CCC(=O)O	inactive
CC(=O)OCC=C(C)C	inactive
CCCCC(C)=O	inactive
CCCCCC(=O)CC	inactive
CCC(=O)C(=O)CC	inactive
O=C1Cc2ccccc2O1	inactive
CCOC(=O)C(C)C	inactive
CCCCCCO	inactive
CCCCCC=O	inactive
CCCCCCCCCS	inactive
CCCCCCCCO	inactive
CC(=O)OCc1ccccc1	inactive
CCCCOC=O	inactive
CCCCCCCCCO	inactive
CCCCCCOC(C)=O	inactive
CCCCCCCC(C)=O	inactive

What follows are compounds tested against T2, UniProt Q8VH18. Conditions: stereoisomer not certain.
T2 sequence (whole entry): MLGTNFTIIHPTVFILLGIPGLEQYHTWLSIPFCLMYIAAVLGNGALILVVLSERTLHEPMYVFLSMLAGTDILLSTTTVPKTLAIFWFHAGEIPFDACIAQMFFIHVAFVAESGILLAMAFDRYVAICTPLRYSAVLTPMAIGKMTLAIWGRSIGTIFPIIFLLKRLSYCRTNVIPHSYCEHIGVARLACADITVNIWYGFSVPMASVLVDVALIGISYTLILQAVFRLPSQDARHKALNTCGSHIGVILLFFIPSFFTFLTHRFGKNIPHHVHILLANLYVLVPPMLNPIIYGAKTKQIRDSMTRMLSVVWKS
Summary of the method: as §1

Compound	odorant receptor agonist call
CCCCCCCCC(=O)O	active
CCCCCCCO	inactive
CCCCCCCCCC(=O)[O-].[H+]	inactive
CCCCCCO	inactive
CCCCCCCCO	active
CCCCCCCCCO	active

Each compound was assayed against T3, UniProt Q8VH20. Conditions: stereoisomer not certain.
T3 sequence (whole entry): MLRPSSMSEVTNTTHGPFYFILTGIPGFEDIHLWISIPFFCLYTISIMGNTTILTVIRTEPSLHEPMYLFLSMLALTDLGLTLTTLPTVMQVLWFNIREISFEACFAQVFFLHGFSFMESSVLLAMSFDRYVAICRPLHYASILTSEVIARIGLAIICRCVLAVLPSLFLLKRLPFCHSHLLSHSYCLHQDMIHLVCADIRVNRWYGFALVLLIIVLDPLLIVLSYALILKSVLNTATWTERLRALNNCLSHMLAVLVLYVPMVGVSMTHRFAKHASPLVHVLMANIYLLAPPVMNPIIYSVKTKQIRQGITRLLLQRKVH
Summary of the method: as §1

Compound	odorant receptor agonist call
CCCCCCCCC(=O)O	active
CCCCCCCO	inactive
c1ccccc1	inactive
CCCCCOC(=O)CCCCC	inactive
CCCCCC1=C(C)CCC1=O	inactive
CC(C)=CCCC(C)=CCO	inactive
O=C(c1ccccc1)c1ccccc1	inactive
CC(=O)Oc1ccccc1	inactive
COc1cc(C(=O)O)ccc1O	inactive
CC12CCC(CC1=O)C2(C)C (stereo not drawn)	inactive
CCCCCCCCCC(=O)[O-].[H+]	active
CCCCCCC(C)=O	inactive
C=CCOC(=O)CCCCCC	inactive
CCCCC(=O)CC	inactive
CCCC(=O)C(C)=O	inactive
CCCCCCCCCCO	inactive
O=C1CCOc2ccccc21	inactive
CC(C)=CCCC(C)CCO (stereo not drawn)	inactive

Compound	odorant receptor agonist call
CCCCC(=O)O	inactive
CCCCCCCCS	inactive
CCC(=O)O	inactive
CC(=O)OCC=C(C)C	inactive
CCCCC(C)=O	inactive
CCCCCC(=O)CC	inactive
CCC(=O)C(=O)CC	inactive
O=C1Cc2ccccc2O1	inactive
CCOC(=O)C(C)C	inactive
CCCCCCO	inactive
CCCCCC=O	inactive
CCCCCCCCCS	inactive
CCCCCCCCO	inactive
CC(=O)OCc1ccccc1	inactive
CCCCOC=O	inactive
CCCCCCCCCO	inactive
CCCCCCOC(C)=O	inactive
CCCCCCCC(C)=O	inactive
